Source: ChEMBL document CHEMBL1687800, “Emergence of metallo-β-lactamase NDM-1-producing multidrug-resistant Escherichia coli in Australia” (2010)
In brackets after ≈: the same amount, converted by molar mass.

Key:
Format in all cases: functional
[1] = system: Escherichia coli; test: Antibacterial activity against Escherichia coli TOP10 expressing metallo-beta-lactamase NDM-1
Summary of the method: (§1)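 MICs of β-lactams read by Etest on Mueller-Hinton agar plates incubated at 37°C, with susceptibility categories assigned according to CLSI guidelines. Strains tested were a clinical urine isolate (E. coli 271), E. coli TOP10 carrying recombinant plasmid p271A expressing NDM-1, and the TOP10 reference strain.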

[2] = system: Escherichia coli; test: Antibacterial activity against Escherichia coli isolate 271; summary of the method: as §1
[3] = system: Escherichia coli; test: Antibacterial activity against Escherichia coli TOP10; summary of the method: as §1

SMILES	MIC [1] [µg/mL]	MIC [2] [µg/mL]	MIC [3] [µg/mL]
C[C@H]1[C@H](NC(=O)/C(=N\OC(C)(C)C(=O)O)c2csc(N)n2)C(=O)N1S(=O)(=O)O [AZTREONAM]	0.25 (≈ 0.574 µM)	64 (≈ 147 µM)	–
C[C@@H](O)[C@H]1C(=O)N2C(C(=O)O)=C(S[C@@H]3CN[C@H](C(=O)N(C)C)C3)[C@H](C)[C@H]12 [MEROPENEM]	3 (≈ 7.82 µM)	16 (≈ 41.7 µM)	0.06 (≈ 0.156 µM)
C[C@@H](O)[C@H]1C(=O)N2C(C(=O)O)=C(S[C@@H]3CN[C@H](C(=O)Nc4cccc(C(=O)O)c4)C3)[C@H](C)[C@H]12 [ERTAPENEM]	3 (≈ 6.31 µM)	32 (≈ 67.3 µM)	0.06 (≈ 0.126 µM)
CO[C@@]1(NC(=O)Cc2cccs2)C(=O)N2C(C(=O)O)=C(COC(N)=O)CS[C@@H]21 [CEFOXITIN]	256 (≈ 599 µM)	512 (≈ 1200 µM)	4 (≈ 9.36 µM)
CC(C)(O/N=C(\C(=O)N[C@@H]1C(=O)N2C(C(=O)[O-])=C(C[n+]3ccccc3)CS[C@H]12)c1csc(N)n1)C(=O)O [CEFTAZIDIME]	128 (≈ 234 µM)	256 (≈ 468 µM)	0.06 (≈ 0.11 µM)
CC1(C)S[C@@H]2[C@H](NC(=O)[C@H](N)c3ccc(O)cc3)C(=O)N2[C@H]1C(=O)O [AMOXICILLIN]	> 512	> 512	4 (≈ 10.9 µM)
CO/N=C(\C(=O)N[C@@H]1C(=O)N2C(C(=O)[O-])=C(C[N+]3(C)CCCC3)CS[C@H]12)c1csc(N)n1 [CEFEPIME]	16 (≈ 33.3 µM)	64 (≈ 133 µM)	–
CCN1CCN(C(=O)N[C@@H](C(=O)N[C@@H]2C(=O)N3[C@@H]2SC(C)(C)[C@@H]3C(=O)O)c2ccccc2)C(=O)C1=O [PIPERACILLIN]	512 (≈ 989 µM)	> 512	1 (≈ 1.93 µM)
CC1(C)S[C@@H]2[C@H](NC(=O)[C@H](C(=O)O)c3ccsc3)C(=O)N2[C@H]1C(=O)O [TICARCILLIN]	> 512	> 512	4 (≈ 10.4 µM)
CO/N=C(\C(=O)N[C@@H]1C(=O)N2C(C(=O)O)=C(COC(C)=O)CS[C@H]12)c1csc(N)n1 [CEFOTAXIME]	256 (≈ 562 µM)	512 (≈ 1120 µM)	0.12 (≈ 0.263 µM)
C[C@@H](O)[C@H]1C(=O)N2C(C(=O)O)=C(SCCNC=N)C[C@H]12 [IMIPENEM ANHYDROUS]	4 (≈ 13.4 µM)	6 (≈ 20 µM)	–
